From ChEMBL document CHEMBL1156819, “Structure-activity studies of urea, carbamate, and sulfonamide derivatives of acylfulvene” (J Med Chem, 2010)
Active and inactive are the calls of the source. The rule behind the calls is not given here.

Legend:
[1] = Cytotoxicity against human MV522 cells after 48 hrs by trypan blue exclusion assay; type: functional, cell-based; details: MV522, 48 h
Outline: (§1)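 Human MV522 lung adenocarcinoma (target) and 8392 B-cell lymphoma/leukemia (nontarget) lines. Compounds were made as 1 mg/mL stocks in cell-culture-grade DMSO and diluted in sterile 10% DMSO/PBS just before addition. Cells were exposed continuously for 48 h, and controls received equal DMSO/PBS vehicle. Cell survival was scored at 48 h by trypan blue exclusion.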

[2] = Cytotoxicity against human 8392B cells after 48 hrs by trypan blue exclusion assay; type: cell-based; outline: as §1
[3] = Selectivity index, ratio of IC50 for human 8392B cells to IC50 for human MV522 cells; type: functional
MV522 = experiment: In-vivo antitumor activity against human MV522 cells assessed as induction of tumor shrinkage in xenograft model at nontoxic dose; type: functional, cell-based

Row | Compound | IC50 [1] [nM] | IC50 [2] [nM] | Ratio IC50 [3] | Activity (MV522)
1 | CC1=C(CCCOC(=O)NCCCl)C2=C(C)C3(CC3)[C@@](C)(O)C(=O)C2=C1 | 57 |  |  | 
2 | CC1=C(CNC(=O)NCCO)C2=C(C)C3(CC3)[C@@](C)(O)C(=O)C2=C1 | 190 | > 9000 | >47 | 
3 | CC1=C(CNC(=O)NCCCl)C2=C(C)C3(CC3)[C@@](C)(O)C(=O)C2=C1 |  | > 8500 |  | 
4 | CC1=C(CCCOC(=O)NCCO)C2=C(C)C3(CC3)[C@@](C)(O)C(=O)C2=C1 |  |  |  | Active
5 | CC1=C(CCCNS(N)(=O)=O)C2=C(C)C3(CC3)[C@@](C)(O)C(=O)C2=C1 | 76 | 54000 | 710 | Active
6 | CC1=C(CCCNS(C)(=O)=O)C2=C(C)C3(CC3)[C@@](C)(O)C(=O)C2=C1 | 280 | 42000 | >150 | Active
7 | CC1=C(CCCNC(=O)NO)C2=C(C)C3(CC3)[C@@](C)(O)C(=O)C2=C1 |  | > 9000 |  | 
8 | CC1=C(CCCOC(=O)N2CCOCC2)C2=C(C)C3(CC3)[C@@](C)(O)C(=O)C2=C1 |  | 62200 |  | 
9 | CC1=C(CNC(=O)NO)C2=C(C)C3(CC3)[C@@](C)(O)C(=O)C2=C1 | 190 | 9800 | >51 | 
10 | CC1=C(CNS(C)(=O)=O)C2=C(C)C3(CC3)[C@@](C)(O)C(=O)C2=C1 |  | > 9300 |  | 
11 | CC1=C(CCCNS(=O)(=O)NO)C2=C(C)C3(CC3)[C@@](C)(O)C(=O)C2=C1 | 8 | 250 | 31 | 
12 | CONC(=O)NCC1=C(C)C=C2C(=O)[C@](C)(O)C3(CC3)C(C)=C21 |  | > 9400 |  | 
13 | CC1=C(CCCNC(=O)NCCO)C2=C(C)C3(CC3)[C@@](C)(O)C(=O)C2=C1 | < 80 | > 2800 | >35 | 
14 | CC1=C(CO)C2=C(C)C3(CC3)[C@@](C)(O)C(=O)C2=C1 [IROFULVEN] | 170 | 76 |  | 
15 | CC1=C(CNS(N)(=O)=O)C2=C(C)C3(CC3)[C@@](C)(O)C(=O)C2=C1 | 300 | > 9300 | >31 | 
16 | CC1=C(CCCNC(=O)N2CCC(N3CCCCC3)CC2)C2=C(C)C3(CC3)[C@@](C)(O)C(=O)C2=C1 |  | 9000 |  | 
17 | CC1=C(CCCOC(=O)N2CCCCC2)C2=C(C)C3(CC3)[C@@](C)(O)C(=O)C2=C1 | 1200 | 7100 | 6 | 
18 | CC1=C(CCCNS(=O)(=O)c2ccc(C)cc2)C2=C(C)C3(CC3)[C@@](C)(O)C(=O)C2=C1 | 580 |  |  | 
